According to ChEMBL document CHEMBL4354843, “Structure-Based Design of a Potent and Selective Covalent Inhibitor for SRC Kinase That Targets a P-Loop Cysteine” (J Med Chem, 2020):

What was measured:
[1] = molecular target: Tyrosine-protein kinase CSK (Homo sapiens) (UniProt P41240); assay: Binding affinity to wild-type human full length CSK (M1 to L450 residues) expressed in bacterial expression system assessed as residual binding level at 1 uM by Kinomescan method relative to control
Method in brief: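 KinomeScan, an active site-directed competition binding panel of 468 kinases. The test compound was at 1 μM. The readout is remaining kinase binding as a percentage of the DMSO control. Scores above 35% were treated as weak binding and not listed.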

[2] = molecular target: ALK tyrosine kinase receptor (Homo sapiens) (UniProt Q9UM73); assay: Binding affinity to wild-type human partial length ALK (I1088 to E1409 residues) expressed in mammalian expression system assessed as residual binding level at 1 uM by Kinomescan method relative to control
[3] = molecular target: Serine/threonine-protein kinase tousled-like 2 (Homo sapiens) (UniProt Q86UE8); assay: Binding affinity to wild-type human partial length TLK2 (E424 to N749 residues) expressed in bacterial expression system assessed as residual binding level at 1 uM by Kinomescan method relative to control
[4] = molecular target: Serine/threonine-protein kinase pim-1 (Homo sapiens) (UniProt P11309); assay: Binding affinity to wild-type human partial length PIM1 (A15 to K313 residues) expressed in bacterial expression system assessed as residual binding level at 1 uM by Kinomescan method relative to control
[5] = molecular target: Receptor-interacting serine/threonine-protein kinase 2 (Homo sapiens) (UniProt O43353); assay: Binding affinity to wild-type human partial length RIPK2 (M1 to K310 residues) expressed in bacterial expression system assessed as residual binding level at 1 uM by Kinomescan method relative to control
[6] = molecular target: Fibroblast growth factor receptor 4 (Homo sapiens) (UniProt P22455); assay: Binding affinity to wild-type human partial length FGFR4 (G402 to E713 residues) expressed in bacterial expression system assessed as residual binding level at 1 uM by Kinomescan method relative to control
[7] = molecular target: Wee1-like protein kinase 2 (Homo sapiens) (UniProt P0C1S8); assay: Binding affinity to wild-type human partial length WEE2 (M204 to K492 residues) expressed in bacterial expression system assessed as residual binding level at 1 uM by Kinomescan method relative to control
[8] = molecular target: Macrophage-stimulating protein receptor (Homo sapiens) (UniProt Q04912); assay: Binding affinity to wild-type human partial length MST1R (I1057 to L1363 residues) expressed in bacterial expression system assessed as residual binding level at 1 uM by Kinomescan method relative to control
MDA-MB-231 = assay: Antiproliferative activity against human MDA-MB-231 cells assessed as reduction in cell viability incubated for 72 hrs by cell-titer glo assay relative to control; type: functional
Method in brief: (§1)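 Cells seeded at 2000 cells/well, dosed next day with a range of concentrations (DMSO 0.2% as control), 72 h exposure, viability read by CellTiter-Glo luminescence. Dose–response curves and GR values derived with the online GR calculator. Two independent experiments, each in technical triplicate.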

[9] = molecular target: MAP/microtubule affinity-regulating kinase 4 (Homo sapiens) (UniProt Q96L34); assay: Binding affinity to wild-type human partial length MARK4 (K29 to G340 residues) expressed in bacterial expression system assessed as residual binding level at 1 uM by Kinomescan method relative to control
[10] = test system: Leucine-rich repeat serine/threonine-protein kinase 2 (Homo sapiens), Q5S007 [G2019S]; assay: Binding affinity to human partial length LRRK2 G2019S mutant (H970 to E2527 residues) expressed in mammalian expression system assessed as residual binding level at 1 uM by Kinomescan method relative to control
Method in brief: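 KinomeScan active site-directed competition binding panel (468 kinases), compound tested at 1 μM. Result expressed as remaining kinase signal versus DMSO control (percent of control).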

HCC827 [11] = assay: Antiproliferative activity against human HCC827 cells assessed as reduction in cell viability incubated for 72 hrs by cell-titer glo assay; conditions: HCC827, 72 h
[12] = molecular target: Ribosomal protein S6 kinase alpha-2 (Homo sapiens) (UniProt Q15349); assay: Binding affinity to wild-type human partial length C-terminal RSK3 kinase domain 2 (V403 to K700 residues) expressed in bacterial expression system assessed as residual binding level at 1 uM by Kinomescan method relative to control
[13] = molecular target: Mitogen-activated protein kinase kinase kinase kinase 3 (Homo sapiens) (UniProt Q8IVH8); assay: Binding affinity to wild-type human partial length MAP4K3 (M1 to D301 residues) expressed in bacterial expression system assessed as residual binding level at 1 uM by Kinomescan method relative to control
[14] = molecular target: Myosin light chain kinase (Homo sapiens) (UniProt Q32MK0); assay: Binding affinity to wild-type human partial length MLCK (D488 to K800 residues) expressed in bacterial expression system assessed as residual binding level at 1 uM by Kinomescan method relative to control
[15] = molecular target: Mitogen-activated protein kinase 3 (Homo sapiens) (UniProt P27361); assay: Binding affinity to wild-type human full length ERK1 (M1 to P379 residues) expressed in bacterial expression system assessed as residual binding level at 1 uM by Kinomescan method relative to control
Method in brief: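 Active-site-directed KinomeScan competition binding panel covering 468 kinases, compound tested at 1 μM. Each readout is the kinase signal remaining with compound, expressed as a percentage of the DMSO control. […]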

HCC827 [16] = assay: Antiproliferative activity against human HCC827 cells assessed as reduction in cell viability incubated for 72 hrs by cell-titer glo assay relative to control; type: functional; method in brief: as §1
[17] = molecular target: Proto-oncogene tyrosine-protein kinase ROS (Homo sapiens) (UniProt P08922); assay: Binding affinity to wild-type human partial length ROS1 (A1921 to N2240 residues) expressed in bacterial expression system assessed as residual binding level at 1 uM by Kinomescan method relative to control
[18] = molecular target: Serine/threonine-protein kinase PAK 2 (Homo sapiens) (UniProt Q13177); assay: Binding affinity to wild-type human partial length PAK2 (P151 to R525 residues) expressed in bacterial expression system assessed as residual binding level at 1 uM by Kinomescan method relative to control
Method in brief: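 Active-site-directed competition binding panel of 468 kinases (KinomeScan), compound at 1 μM. The read-out is kinase remaining bound, given as a percentage of the DMSO control. […]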

[19] = molecular target: Ephrin type-B receptor 1 (Homo sapiens) (UniProt P54762); assay: Binding affinity to wild-type human partial length EPHB1 (P589 to T911 residues) expressed in bacterial expression system assessed as residual binding level at 1 uM by Kinomescan method relative to control
[20] = molecular target: Serine/threonine-protein kinase SIK2 (Homo sapiens) (UniProt Q9H0K1); assay: Binding affinity to wild-type human full length SIK2 (M1 to N926 residues) expressed in bacterial expression system assessed as residual binding level at 1 uM by Kinomescan method relative to control
Method in brief: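 Active site-directed binding assay (KinomeScan) run across a 468-kinase panel, with the test compound at 1 μM. The read-out is the remaining kinase signal in the presence of compound, expressed as a percentage of the DMSO control. Scores above 35% were taken as weak binding and were not reported.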

C=CC(=O)Nc1ccccc1Nc1nc(Nc2ccc(N3CCN(C)CC3)cc2)ncc1C(=O)Nc1c(C)cccc1Cl
Activity [1]: 1.3%
Activity [2]: 100%
Activity [3]: 100%
Activity [4]: 100%
Activity [5]: 100%
Activity [6]: 100%
Activity [7]: 100%
Activity [8]: 100%
Emax (MDA-MB-231): -0.4
Activity [9]: 95%
Activity [10]: 100%
IC50 (HCC827 [11]): 500 nM
Activity [12]: 100%
Activity [13]: 100%
Activity [14]: 100%
Activity [15]: 100%
Emax (HCC827 [16]): -0.6
Activity [17]: 100%
Activity [18]: 97%
Activity [19]: 66%
Activity [20]: 67%
